For data set [1], the target named is T1, α7 nAChR (Homo sapiens, UniProt P36544). In words: Inhibition of α7 ACh-evoked responses, co-application with 60 µM ACh. In kind it is cell-based. The conditions noted are these: range 0.3–100 µM; co-applied with 60 µM ACh. In a few lines:
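Xenopus laevis oocytes expressing human α7 nAChR, two-electrode voltage clamp. Test compound co-applied with 60 µM ACh at 0.3, 1, 3, 10, 30, 100 […] µM. Net charge normalized to responses to 60 µM ACh applied alone. Each point is the mean of at least four cells (± S.E.M.); IC50 values come from the inhibition concentration-response curve.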

The target in data set [2] is T1, α7 nAChR. Format: cell-based. The conditions noted are these: for α7 activation / partial agonism: compound applied alone; for Response when applied alone, of the control ACh response: concentrations of Figure 4, 60 µM ACh control. In a few lines:
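Two-electrode voltage clamp on Xenopus laevis oocytes expressing human α7 nAChR. Test compound applied alone at 10, 30, 100, 300 µM and 1 mM; one comparator was tested only up to 300 µM. Response taken as net charge normalized to 60 µM ACh applied alone.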

Data set [3] has as its target T1, α7 nAChR. In words: PAM-potentiated α7 responses, co-application with 10 µM 1. In kind it is cell-based. The conditions noted are these: for Potentiation by 1: co-applied with 10 µM 1. In a few lines: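 Human α7 nAChR in Xenopus laevis oocytes, two-electrode voltage clamp. Test compound at 10, 30 or 100 µM co-applied with 10 µM positive allosteric modulator. Net charge normalized to 60 µM ACh controls in the same cells; at least four cells (± S.E.M.). Desensitization: 60 µM ACh responses recorded before and after test compound application, 210 s traces, averaged over 8 cells and normalized to pre-application ACh controls.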

For data set [4], the target named is human heteromeric nicotinic receptor α4β2 (Homo sapiens, UniProt P17787+P43681). In kind it is cell-based.
Data set [5] can be described thus: Hydrolytic stability in water and Ringer's buffer by 1H-NMR. Format: physicochemical. The conditions noted are these: water, room temperature (~ 25 °C), 3 h, 19 h and up to 60 days.
The next data set concerns the target muscle type human nAChR (Homo sapiens, UniProt P02708+Q07001). In words: Activation and ACh competition at muscle type nAChR, oocyte voltage clamp. Format: cell-based.
Data set [6] concerns the target ganglionic α3β4 human nAChR (Homo sapiens, UniProt P30926+P32297). In words: Activation and ACh competition at ganglionic α3β4 nAChR, oocyte voltage clamp. Format: cell-based.

The text below walks through data of PMC5653211 (Journal of medicinal chemistry, 2017).

In the case of `CCN1CCN(c2ccccc2)CC1` [compound 5, N-phenyl N’-ethyl piperazine], the “Inhibition of α7 ACh responses” value on α7 nAChR [1] was “lacked the ability to inhibit”. Also, at α7 nAChR [2], the “α7 activation / partial agonism” value is “no activation” and the “Response when applied alone, of the control ACh response” value (from here on “Response when applied alone”) is “less than 10%”. At α7 nAChR [3], the “Potentiation by 1” value is recorded as “failed to show significant potentiated responses”.
With `CC[S+]1CCN(c2ccccc2)CC1.O=S(=O)([O-])C(F)(F)F` [compound 7, 1-ethyl-4-phenylthiomorpholin-1-ium trifluoromethane sulfonate], the “Agonism” value in data set [4] is “failed to show agonism”. For the same compound, the “Hydrolytic stability, 1H-NMR spectra vs time zero” value in data set [5] was “no differences in the spectra”. Further, the “Activation” value (at muscle type human nAChR (30 µM compound); in data set [6] (30 µM compound)) was “failed to produce measureable activation” in each case. The “Antagonism” value (at muscle type human nAChR (co-application with 30 µM ACh); in data set [6] (co-application with 100 µM ACh)) was “weak antagonism” throughout. Moreover, on α7 nAChR [2], the “α7 activation / partial agonism” value is listed as “virtually no activation”. Moreover, the “Response when applied alone” value at α7 nAChR [2] is reported as “less than 10%”. Besides, the “PAM response enhancement compared to the parent compound 4” value on α7 nAChR [3] was 4 fold. Also, the Reversibility of desensitization entry at α7 nAChR [3] (100 µM 7 for 30s, then 10 µM PNU120596, subsequent 60 µM ACh response) is recorded as “readily reversible”. In addition, the “Potentiated response relative to the response to compound applied alone” value on α7 nAChR [3] (coapplication with 10 µM 1) is reported as 2–3 orders of magnitude. For the same compound, on α7 nAChR [3] (coapplication with 10 µM 1, over 10-100 µM compound), the “Response compared to the control ACh response” value lay in the range of 3 to 25 fold.
For the compound `CC[N+]1(CC)CCN(c2ccccc2)CC1` [compound 4, N,N-diethyl-N’-phenylpiperazine, reference compound], on α7 nAChR [2], the “Response when applied alone” value was “less than 10%”. Moreover, the “Potentiated responses relative to the corresponding ones for 7” value on α7 nAChR [3] (at 10, 30, and 100 µM + 10 µM 1) is listed as “half or less”. On α7 nAChR [3], the “Potentiation by 1” value was “modest potentiation”.
